ChEMBL document CHEMBL4732196, “Structural optimization towards promising β-methyl-4-acrylamido quinoline derivatives as PI3K/mTOR dual inhibitors for anti-cancer therapy: The in vitro and in vivo biological evaluation” (Eur J Med Chem, 2021)

Tests used:
U-87 MG [1] = assay: Antitumour activity against human U87MG cells xenografted in ICR nude mouse assessed as tumour growth inhibition at 30 mg/kg, po every other day for 24 days relative to control; format: functional, U-87MG ATCC; conditions: 576 h, time 24 day, read-out: TGI
Procedure, shortened: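 Male ICR nude mice inoculated subcutaneously with 5 × 10⁶ U87MG cells. Once tumours reached about 200 mm³, mice were randomised and dosed by oral gavage every other day for 24 days. Tumour volume (length × width² × 0.5) and body weight recorded every 4 days. Inhibition = 100 × {1 − [(final − initial volume) treated]/[(final − initial volume) vehicle]}.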

[2] = target: Mitogen-activated protein kinase 6 (Homo sapiens) (UniProt Q16659); assay: Inhibition of human partial length ERK3 (M1 to P413 residues) expressed in bacterial expression system assessed as residual activity at 10 uM by kinome scan method relative to control
Sequence of Mitogen-activated protein kinase 6 (Homo sapiens) (Q16659 whole entry, the tested form may be a part): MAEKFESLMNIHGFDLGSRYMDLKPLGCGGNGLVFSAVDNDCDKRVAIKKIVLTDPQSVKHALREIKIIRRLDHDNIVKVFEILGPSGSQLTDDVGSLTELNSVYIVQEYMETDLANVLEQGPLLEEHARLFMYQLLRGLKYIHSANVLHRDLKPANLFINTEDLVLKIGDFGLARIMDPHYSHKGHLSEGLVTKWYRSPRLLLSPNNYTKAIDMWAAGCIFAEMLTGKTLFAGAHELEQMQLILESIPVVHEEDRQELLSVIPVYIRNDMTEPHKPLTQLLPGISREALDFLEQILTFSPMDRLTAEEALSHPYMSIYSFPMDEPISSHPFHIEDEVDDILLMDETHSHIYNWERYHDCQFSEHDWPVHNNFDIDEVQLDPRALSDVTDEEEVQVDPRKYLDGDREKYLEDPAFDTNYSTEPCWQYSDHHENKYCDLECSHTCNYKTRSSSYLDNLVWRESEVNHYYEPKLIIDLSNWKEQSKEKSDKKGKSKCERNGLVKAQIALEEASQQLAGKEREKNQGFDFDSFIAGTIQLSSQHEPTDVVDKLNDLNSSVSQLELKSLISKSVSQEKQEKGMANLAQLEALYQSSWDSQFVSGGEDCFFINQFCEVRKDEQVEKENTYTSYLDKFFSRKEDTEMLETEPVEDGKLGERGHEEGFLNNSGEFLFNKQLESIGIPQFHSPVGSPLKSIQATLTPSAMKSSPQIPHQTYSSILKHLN
Procedure, shortened: (§1)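 KINOMEscan binding assay, test compound at 10 μM against a 52-kinase panel. % Ctrl = (compound signal − positive control signal)/(negative control signal − positive control signal) × 100, with DMSO as negative control (100%) and a positive control (0%).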

[3] = target: Serine/threonine-protein kinase TNNI3K (Homo sapiens) (UniProt Q59H18); assay: Inhibition of human full length TNNI3K (M1 to S835 residues) expressed in bacterial expression system assessed as residual activity at 10 uM by kinome scan method relative to control; procedure, shortened: as §1
Sequence of Serine/threonine-protein kinase TNNI3K (Homo sapiens) (Q59H18 whole entry, the tested form may be a part): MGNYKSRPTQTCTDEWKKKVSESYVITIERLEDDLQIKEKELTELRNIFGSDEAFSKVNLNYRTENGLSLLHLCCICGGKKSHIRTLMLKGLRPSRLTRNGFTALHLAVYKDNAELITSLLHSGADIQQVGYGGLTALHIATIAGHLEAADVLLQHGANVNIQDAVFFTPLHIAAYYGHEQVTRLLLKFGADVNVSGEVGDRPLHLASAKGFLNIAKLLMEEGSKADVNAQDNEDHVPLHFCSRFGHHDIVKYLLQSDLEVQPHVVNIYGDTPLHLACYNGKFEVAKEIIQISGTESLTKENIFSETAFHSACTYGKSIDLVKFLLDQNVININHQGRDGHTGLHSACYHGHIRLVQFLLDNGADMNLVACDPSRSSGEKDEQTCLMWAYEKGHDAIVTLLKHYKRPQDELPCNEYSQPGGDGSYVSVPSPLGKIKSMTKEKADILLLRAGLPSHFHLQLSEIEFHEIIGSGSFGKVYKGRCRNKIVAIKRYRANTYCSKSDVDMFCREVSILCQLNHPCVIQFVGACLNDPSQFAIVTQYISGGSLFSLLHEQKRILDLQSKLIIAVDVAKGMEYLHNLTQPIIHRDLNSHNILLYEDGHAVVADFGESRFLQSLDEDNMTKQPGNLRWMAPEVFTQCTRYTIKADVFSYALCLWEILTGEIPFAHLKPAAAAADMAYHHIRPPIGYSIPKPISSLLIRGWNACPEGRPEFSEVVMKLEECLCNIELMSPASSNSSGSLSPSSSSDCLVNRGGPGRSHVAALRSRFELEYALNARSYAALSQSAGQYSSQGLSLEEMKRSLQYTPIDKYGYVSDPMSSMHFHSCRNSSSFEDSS

[4] = target: Phosphatidylinositol 4-phosphate 5-kinase type-1 alpha (Homo sapiens) (UniProt Q99755); assay: Inhibition of human full length PIP5K1A (M1 to H562 residues) expressed in bacterial expression system assessed as residual activity at 10 uM by kinome scan method relative to control; procedure, shortened: as §1
Sequence of Phosphatidylinositol 4-phosphate 5-kinase type-1 alpha (Homo sapiens) (Q99755 whole entry, the tested form may be a part, canonical isoform): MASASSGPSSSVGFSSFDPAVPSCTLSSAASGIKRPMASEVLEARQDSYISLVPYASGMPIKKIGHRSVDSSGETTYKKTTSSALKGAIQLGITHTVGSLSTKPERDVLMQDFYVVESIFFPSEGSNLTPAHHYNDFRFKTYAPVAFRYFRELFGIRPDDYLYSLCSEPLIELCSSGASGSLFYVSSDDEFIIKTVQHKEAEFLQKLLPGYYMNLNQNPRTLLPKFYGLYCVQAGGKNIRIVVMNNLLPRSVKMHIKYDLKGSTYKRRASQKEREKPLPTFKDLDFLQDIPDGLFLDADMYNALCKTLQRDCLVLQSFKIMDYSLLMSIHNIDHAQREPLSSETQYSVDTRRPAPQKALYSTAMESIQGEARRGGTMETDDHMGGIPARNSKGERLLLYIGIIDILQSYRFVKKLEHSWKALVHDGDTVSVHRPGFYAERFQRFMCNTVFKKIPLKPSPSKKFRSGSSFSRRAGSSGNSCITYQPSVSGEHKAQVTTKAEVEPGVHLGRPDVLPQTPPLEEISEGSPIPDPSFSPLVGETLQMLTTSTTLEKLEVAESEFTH

[5] = target: Casein kinase I isoform alpha-like (Homo sapiens) (UniProt Q8N752); assay: Inhibition of human partial length CSNK1A1L (M1 to N337 residues) expressed in bacterial expression system assessed as residual activity at 10 uM by kinome scan method relative to control; procedure, shortened: as §1
[6] = target: Activin receptor type-2A (Homo sapiens) (UniProt P27037); assay: Inhibition of human partial length ACVR2A (V171 to T499 residues) expressed in bacterial system assessed as residual activity at 10 uM by kinome scan method relative to control; procedure, shortened: as §1
[7] = target: Cyclin-dependent kinase-like 3 (Homo sapiens) (UniProt Q8IVW4); assay: Inhibition of human partial length CDKL1 (M1 to D327 residues) expressed in bacterial system assessed as residual activity at 10 uM by kinome scan method relative to control; procedure, shortened: as §1
Sequence of Cyclin-dependent kinase-like 3 (Homo sapiens) (Q8IVW4 whole entry, looked up, the tested form may be a part, canonical isoform): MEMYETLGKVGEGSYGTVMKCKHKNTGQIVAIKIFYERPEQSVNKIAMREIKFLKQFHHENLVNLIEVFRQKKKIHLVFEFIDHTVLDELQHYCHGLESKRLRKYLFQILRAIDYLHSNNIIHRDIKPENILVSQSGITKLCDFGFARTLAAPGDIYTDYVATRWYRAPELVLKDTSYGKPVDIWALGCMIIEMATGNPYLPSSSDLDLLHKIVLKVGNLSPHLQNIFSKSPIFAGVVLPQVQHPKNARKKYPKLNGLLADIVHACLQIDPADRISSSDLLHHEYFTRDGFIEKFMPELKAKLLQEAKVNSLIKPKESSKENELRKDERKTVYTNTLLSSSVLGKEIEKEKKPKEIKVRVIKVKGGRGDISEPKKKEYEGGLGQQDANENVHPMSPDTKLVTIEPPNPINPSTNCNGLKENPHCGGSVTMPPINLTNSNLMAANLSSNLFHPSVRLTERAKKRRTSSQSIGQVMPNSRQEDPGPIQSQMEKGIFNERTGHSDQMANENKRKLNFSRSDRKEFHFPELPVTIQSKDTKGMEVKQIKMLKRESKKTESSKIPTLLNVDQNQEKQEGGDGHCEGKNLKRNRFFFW

[8] = target: Phosphatidylinositol 4,5-bisphosphate 3-kinase catalytic subunit delta isoform (Homo sapiens, UniProt O00329); assay: Inhibition of PI3Kdelta (unknown origin) using PIP2 as substrate measured after 1 hr by ADP-glo assay
[9] = target: Phosphatidylinositol 4,5-bisphosphate 3-kinase catalytic subunit gamma isoform (Homo sapiens, UniProt P48736); assay: Inhibition of recombinant human full-length His-tagged PI3Kgamma expressed in baculovirus expression system using PIP2 as substrate measured after 1 hr by ADP-glo assay
[10] = target: Cyclin-dependent kinase 8 (Homo sapiens) (UniProt P49336); assay: Inhibition of human partial length CDK8 (M1 to T360 residues) expressed in bacterial system assessed as residual activity at 10 uM by kinome scan method relative to control; procedure, shortened: as §1
U-87 MG [11] = assay: Growth inhibition of human U87MG cells after 72 hrs by sulforhodamine B assay; format: functional, U-87MG ATCC
[12] = target: Receptor tyrosine-protein kinase erbB-3 (Homo sapiens) (UniProt P21860); assay: Inhibition of human partial length ERBB3 (G684 to A987 residues) expressed in mammalian expression system assessed as residual activity at 10 uM by kinome scan method relative to control; procedure, shortened: as §1
[13] = target: T1, Serine/threonine-protein kinase mTOR (Homo sapiens, UniProt P42345); assay: Inhibition of human partial length mTOR (L1382 to W2549 residues) expressed in mammalian expression system assessed as residual activity at 10 uM by kinome scan method relative to control
Procedure, shortened: (§2)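 KINOMEscan competitive binding screen at 10 μM test compound against a 52-kinase panel. Output is % Ctrl = (test signal − positive control signal)/(negative control signal − positive control signal) × 100. DMSO is the negative control (100%) and the positive control is set to 0%.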

[14] = target: Cyclin-dependent kinase 19 (Homo sapiens) (UniProt Q9BWU1); assay: Inhibition of human partial length CDK11 (M1 to N360 residues) expressed in bacterial system assessed as residual activity at 10 uM by kinome scan method relative to control; procedure, shortened: as §1
[15] = target: Cyclin-dependent kinase-like 1 (Homo sapiens) (UniProt Q00532); assay: Inhibition of human partial length CDKL1 (M1 to I358 residues) expressed in bacterial system assessed as residual activity at 10 uM by kinome scan method relative to control; procedure, shortened: as §1
[16] = target: Serine/threonine-protein kinase Nek10 (Homo sapiens) (UniProt Q6ZWH5); assay: Inhibition of human partial length NEK10 (L488 to R809 residues) expressed in mammalian expression system assessed as residual activity at 10 uM by kinome scan method relative to control; procedure, shortened: as §1
[17] = target: Cyclin-dependent kinase 14 (Homo sapiens) (UniProt O94921); assay: Inhibition of human full length PFTK1 (M1 to H451 residues) expressed in bacterial expression system assessed as residual activity at 10 uM by kinome scan method relative to control; procedure, shortened: as §1
[18] = target: Cyclin-dependent kinase 11B (Homo sapiens) (UniProt P21127); assay: Inhibition of human partial length CDC2L1 (P353 to G692 residues) expressed in bacterial system assessed as residual activity at 10 uM by kinome scan method relative to control; procedure, shortened: as §1
Sequence of Cyclin-dependent kinase 11B (Homo sapiens) (P21127 whole entry, the tested form may be a part): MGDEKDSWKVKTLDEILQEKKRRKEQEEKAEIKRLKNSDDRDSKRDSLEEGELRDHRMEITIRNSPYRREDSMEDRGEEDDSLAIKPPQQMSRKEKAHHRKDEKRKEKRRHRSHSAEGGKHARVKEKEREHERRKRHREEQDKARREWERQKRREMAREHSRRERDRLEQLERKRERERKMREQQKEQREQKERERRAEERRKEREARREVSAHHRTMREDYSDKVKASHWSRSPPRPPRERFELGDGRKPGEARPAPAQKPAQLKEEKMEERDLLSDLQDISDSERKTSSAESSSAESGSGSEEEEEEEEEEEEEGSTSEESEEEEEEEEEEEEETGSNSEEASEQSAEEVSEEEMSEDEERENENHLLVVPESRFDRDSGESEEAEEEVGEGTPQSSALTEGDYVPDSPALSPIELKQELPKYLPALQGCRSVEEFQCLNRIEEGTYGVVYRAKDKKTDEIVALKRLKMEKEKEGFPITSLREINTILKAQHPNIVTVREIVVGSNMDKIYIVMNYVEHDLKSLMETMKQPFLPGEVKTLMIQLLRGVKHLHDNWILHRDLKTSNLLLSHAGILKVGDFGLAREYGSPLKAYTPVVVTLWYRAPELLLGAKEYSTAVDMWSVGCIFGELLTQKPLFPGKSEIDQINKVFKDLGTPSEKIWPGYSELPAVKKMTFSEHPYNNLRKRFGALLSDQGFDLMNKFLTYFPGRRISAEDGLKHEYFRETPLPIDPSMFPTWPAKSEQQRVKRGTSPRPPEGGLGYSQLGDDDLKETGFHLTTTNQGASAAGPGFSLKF

[19] = target: Dual specificity mitogen-activated protein kinase kinase 7 (Homo sapiens) (UniProt O14733); assay: Inhibition of human full length MKK7 (M1 to R419 residues) expressed in mammalian expression system assessed as residual activity at 10 uM by kinome scan method relative to control; procedure, shortened: as §1
[20] = target: T1, Serine/threonine-protein kinase mTOR; assay: Inhibition of recombinant human N-terminal FLAG-tagged mTOR (1362 to end amino acids) using ULight-4E-BP1 as substrate incubated for 1 hr by LANCE Ultra assay
[21] = Toxicity in ICR nude mouse xenografted with U87MG cells assessed as reduction in body weight at 30 to 60 mg/kg, po every other day for 24 days; format: organism-based; conditions: in vivo, 576 h, dose 30-60 mg/kg, time 24 day
Procedure, shortened: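 Male ICR nude mice were implanted subcutaneously with 5 × 10^6 U87MG cells. When tumors reached about 200 mm³, mice were randomized and given 30 or 60 mg/kg by oral gavage every other day for 24 days. Body weight and tumor volume (length × width² × 0.5) were recorded every 4 days, with a vehicle-treated group as comparator.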

[22] = target: Serine/threonine-protein kinase 32A (Homo sapiens) (UniProt Q8WU08); assay: Inhibition of human full length YANK1 (M1 to L396 residues) expressed in mammalian expression system assessed as residual activity at 10 uM by kinome scan method relative to control; procedure, shortened: as §1
Sequence of Serine/threonine-protein kinase 32A (Homo sapiens) (Q8WU08 whole entry, the tested form may be a part): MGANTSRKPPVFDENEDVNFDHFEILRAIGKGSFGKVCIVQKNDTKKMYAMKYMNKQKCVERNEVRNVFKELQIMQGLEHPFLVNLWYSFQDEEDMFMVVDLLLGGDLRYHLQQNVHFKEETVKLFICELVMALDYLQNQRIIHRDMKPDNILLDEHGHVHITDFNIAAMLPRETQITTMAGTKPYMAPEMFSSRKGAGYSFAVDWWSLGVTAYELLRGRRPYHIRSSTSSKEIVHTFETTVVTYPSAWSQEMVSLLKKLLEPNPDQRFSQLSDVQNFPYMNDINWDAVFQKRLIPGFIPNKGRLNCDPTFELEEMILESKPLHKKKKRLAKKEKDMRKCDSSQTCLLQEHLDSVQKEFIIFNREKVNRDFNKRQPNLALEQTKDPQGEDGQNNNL

[23] = target: Receptor-interacting serine/threonine-protein kinase 4 (Homo sapiens) (UniProt P57078); assay: Inhibition of human partial length RIPK4 (M1 to V303 residues) expressed in mammalian expression system assessed as residual activity at 10 uM by kinome scan method relative to control; procedure, shortened: as §2
Sequence of Receptor-interacting serine/threonine-protein kinase 4 (Homo sapiens) (P57078 whole entry, the tested form may be a part): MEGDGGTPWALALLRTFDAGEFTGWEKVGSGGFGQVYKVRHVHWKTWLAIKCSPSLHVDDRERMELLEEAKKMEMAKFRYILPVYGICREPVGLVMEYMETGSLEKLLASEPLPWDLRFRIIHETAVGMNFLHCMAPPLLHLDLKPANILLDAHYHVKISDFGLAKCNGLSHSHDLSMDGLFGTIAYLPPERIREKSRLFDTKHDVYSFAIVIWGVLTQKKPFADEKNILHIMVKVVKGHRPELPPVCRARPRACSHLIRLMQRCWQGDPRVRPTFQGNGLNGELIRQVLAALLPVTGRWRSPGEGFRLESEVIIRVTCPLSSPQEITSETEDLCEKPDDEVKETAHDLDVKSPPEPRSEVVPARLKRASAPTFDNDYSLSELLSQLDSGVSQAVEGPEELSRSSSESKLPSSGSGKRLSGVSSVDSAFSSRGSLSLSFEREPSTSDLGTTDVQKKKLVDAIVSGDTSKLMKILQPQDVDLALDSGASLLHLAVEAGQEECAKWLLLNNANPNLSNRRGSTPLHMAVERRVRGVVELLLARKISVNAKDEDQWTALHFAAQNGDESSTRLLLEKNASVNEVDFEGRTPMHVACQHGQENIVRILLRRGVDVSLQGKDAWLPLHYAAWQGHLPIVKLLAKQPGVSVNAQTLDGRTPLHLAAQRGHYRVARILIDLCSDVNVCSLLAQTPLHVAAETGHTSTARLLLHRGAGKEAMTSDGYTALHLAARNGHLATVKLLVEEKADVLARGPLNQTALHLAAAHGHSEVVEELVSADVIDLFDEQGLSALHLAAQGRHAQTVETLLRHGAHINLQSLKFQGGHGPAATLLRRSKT

- Activity [2]: 78%
- Activity [3]: 87%
- Activity [4]: 45%
- Activity [5]: 84%
- Activity [6]: 100%
- Activity [7]: 100%
- IC50 [8]: 1.3 nM
- IC50 [9]: 1.3 nM
- Activity [10]: 96%
- GI50 (U-87 MG [11]): 140 nM
- Activity [12]: 89%
- Activity [13]: 0%
- Activity [14]: 95%
- Activity [15]: 82%
- Activity [16]: 61%
- Activity [17]: 78%
- Activity [18]: 93%
- Activity [19]: 73%
- IC50 [20]: 5 nM
- Activity [22]: 84%
- Activity [23]: 82%
SMILES: COc1ncc(-c2ccc3nccc(/C(C)=C/C(=O)N4CCN(C)CC4)c3c2)cc1NS(=O)(=O)c1ccc(F)cc1F
- inhibition in vivo at 30 mg/kg (U-87 MG [1]): 93.5%
- Activity [21]: Non-Toxic
